Compounds with a hit are over-represented: about 1.5% of the library has one in this group of screens.
MsrA act – activates bovine MsrA enzyme | activation, % at 10.6 µM | AID 602163 | hit rate 0.3% among 360,000 | purified bovine MsrA, absorbance read-out; in the data active means activation above about 7.5%;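 further: 0% = vehicle and 100% = reference activator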
proCasp7 act – counter-screen for procaspase-3 activators: activators of human procaspase-7. P55210. recombinant procaspase-7, Ac-DEVD-pNA absorbance 405 nm; D23A/D198A/D206A triple mutant, cannot self-cleave; scale: DMSO 0, 5 µM enzyme 100. activation, % at 8.5 µM. hit rate 0.093% among 330,000;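 active means percent activation above the screen-wide mean plus 3 SD, cut at about 25% in these data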
Target sequence (P55210 whole entry D23A/D198A/D206A): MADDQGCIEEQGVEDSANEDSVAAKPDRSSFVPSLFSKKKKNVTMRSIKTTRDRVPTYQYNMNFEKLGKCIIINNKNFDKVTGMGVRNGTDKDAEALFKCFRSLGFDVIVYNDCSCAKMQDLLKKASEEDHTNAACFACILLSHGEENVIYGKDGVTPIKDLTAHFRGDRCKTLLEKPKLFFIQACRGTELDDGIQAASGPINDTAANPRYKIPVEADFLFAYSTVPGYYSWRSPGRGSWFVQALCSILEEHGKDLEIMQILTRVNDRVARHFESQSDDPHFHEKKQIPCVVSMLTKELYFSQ
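Replicates: singlicate. Assay system: Procaspase-7 triple mutant (PC-7 D3A). Signal: 405 nm absorbance of p-nitroaniline. Times: 1 h preincubation, 2 h reaction. Buffer or medium: Zinc-free HEPES pH 7.4 with 300 mM NaCl, 0.01% Triton X-100. Also added: DEVD-pNA substrate. Benchmarks: DMSO wells as 0%, DMSO with 5 µM added PC-7 as 100%.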
Tb MetRS inh – Trypanosoma brucei MetRS inhibition; purified T. brucei MetRS, ATP depletion, Kinase-Glo luminescence; inhibition, % at 11.9 µM; hit rate 0.4% among 360,000;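 active means inhibition above a per-plate cutoff of the control wells' mean inhibition plus 3 SD, cut at about 5.5% in these data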;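 further: 0% = DMSO wells median and 100% = median of wells with control inhibitor compound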
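Test system: purified T. brucei MetRS enzyme. Also added: ATP, methionine and E. coli bulk tRNA substrates. Compound: 11.9 µM single point. Schedule: 15 min enzyme-compound preincubation, 2 h reaction, 10 min detection, 25 °C. Signal: luciferase luminescence of residual ATP, Kinase-Glo. Evaluation: percent inhibition versus plate control medians. Controls: DMSO wells, low control.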
MsrA inh – inhibitors of bovine MsrA. purified bovine MsrA, absorbance read-out. inhibition, % at 15.5 µM. hit rate 0.75% among 360,000. AID 651718;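 further: 0% = vehicle wells with enzyme and 100% = reference inhibitor wells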
proCasp3 act – activators of human procaspase-3. recombinant procaspase-3 D3A, Ac-DEVD-pNA absorbance 405 nm. hit rate 0.11% among 330,000. activation, % at 8.5 µM. AID 463141;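 active means activation above the mean of all tested compounds plus 3 SD, cut at about 21% in these data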;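 further: 0% = DMSO alone and 100% = DMSO wells spiked with extra 5 µM PC-3 D3A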
Target sequence (P42574 whole entry D9A/D28A/D175A): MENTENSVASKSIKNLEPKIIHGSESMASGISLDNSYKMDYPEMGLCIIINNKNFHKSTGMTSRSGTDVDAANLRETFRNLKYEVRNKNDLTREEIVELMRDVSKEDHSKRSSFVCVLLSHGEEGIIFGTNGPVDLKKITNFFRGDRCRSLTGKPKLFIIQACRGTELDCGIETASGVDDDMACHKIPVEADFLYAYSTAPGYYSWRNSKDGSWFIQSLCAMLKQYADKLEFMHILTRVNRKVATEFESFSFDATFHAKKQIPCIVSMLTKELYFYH
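Technique: 405 nm absorbance of p-nitroaniline, reads at 0 and 120 min; Test system: Procaspase-3 D3A mutant; Incubation: 1 h enzyme-compound preincubation, then 2 h substrate reaction, 25 °C; Repeats: singlicate, each compound tested once; Benchmarks: low control DMSO wells, high control DMSO plus 5 µM PC-3 D3A.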
MsrA conf – confirmation of bovine MsrA inhibitors; hit rate 41% among 2,300; AID 651822; purified bovine MsrA, absorbance read-out; shares compounds with MsrA inh; inhibition, % at 15.5 µM;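 further: coupled to thioredoxin reductase with NADPH and selenocystamine and DMSO as substrate; 0% = vehicle only and 100% = full effect of reference inhibitor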
* marks the source's active call; other numbers are inactive results; · = no result shown. Unless noted, no stated cut-off is given here; in the data, active means inhibition above about 4.5%; inactive means the rest.

SMILES	MsrA act	proCasp7 act	Tb MetRS inh	MsrA inh	proCasp3 act	MsrA conf
COc1ccc(-c2cc3ccc(OCC(N)=O)cc3oc2=O)cc1OC	-8	1	-1	5.6*	-8	1
Cc1cc(C)c[n+](-c2[nH]c(=O)sc2/C=N/N=C(\N)[S-])c1	-6	-10	-1	5.4*	-6	5.5*
CSCCC(c1nc2ccccc2[nH]1)n1c(/C=C/c2ccc(Cl)cc2)nc2ccccc21 (centres undefined)	·	·	·	0	·	·
Cc1[nH]n(-c2ccc(Cl)cc2)c(=O)c1C(=O)c1ccccc1	-3	-3	0	7.3*	1	0
O=C(NC(=S)Nc1cccc2ncccc12)c1ccco1	-3	-12	0	-1	-14	·
COc1cc(/C=N/NC(=O)c2ccc3c(c2)OCO3)ccc1O	-4	·	0	6.3*	·	4
COC(=O)CN(C(=S)Nc1ccc(F)cc1)C1CC(=O)N(c2ccccc2)C1=O (centres undefined)	-3	-4	-1	-1	5	·
NC(=O)NC(=O)CC1S/C(=N/N=C/c2ccccc2)NC1=O (centres undefined)	-15	-1	0	5.3*	5	4
COc1ccc(N/N=C(\C=N\O)C(=O)c2ccc(OC)cc2)cc1	-6	-16	-1	11*	2	5.0*
CCOC(=O)N1CCN(C(=O)c2ccc3nc4ccsc4c(=O)n3c2)CC1	-3	-6	-1	5.1*	-2	2
S=C1NC2(CCCCC2)Cc2ccccc21	-14	-8	0	0	-8	·
COc1ccc(/C=C/C(=O)c2ccncc2)c2ccccc12	0	-2	0	8.3*	-8	-1
O=S1(=O)CCSC[C@@H](CN2CCOCC2)N1	·	·	·	2	·	·
COC(=O)C[C@H]1CC[C@H](NC(=O)c2ccc(F)cc2)[C@@H](CO)O1	·	·	0	1	·	·
Cc1ccc(-c2c(C(=O)O)c(C(=O)O)c3n2CSC3)cc1	-4	-7	0	-1	5	·
O=C(Nc1ccc(C(=O)O)cc1)/C(=C\c1ccco1)NC(=O)c1ccc(Br)cc1	-5	·	0	5.1*	·	3
C[C@H]1COc2cc(NCCO)ccc2S(=O)(=O)N1	·	·	·	-1	·	·
O=C1CC(SCc2nc3ccccc3[nH]2)C(=O)N1c1ccc(F)cc1 (centres undefined)	-4	-13	2	0	-25	·
NS(=O)(=O)c1ccc(NC(=O)c2c(Cl)cccc2Cl)cc1	-4	-3	0	1	-3	·
CCN(c1ccccc1)c1nc2nonc2nc1NCCO	-4	0	3	13*	16	9.4*
CN=c1sc(C(=O)Nc2ccccc2)c(C)n1C	-4	0	0	2	8	·
CCNC(=S)Nc1ccc2cn[nH]c2c1	-1	-5	-1	-1	-7	·
O=c1[nH]c(/C=C\c2cccs2)nc(O)c1[N+](=O)[O-]	-5	0	0	5.3*	-2	3
Cn1c2c(c(=O)n(C)c1=O)C(C(F)(F)F)(C(F)(F)F)N=C(C1CCCCC1)N2	1	9	0	15*	6	12*
N#C/C(=C\c1ccc(-c2cccc(C(F)(F)F)c2)o1)C(=O)Nn1cnnc1	-7	-4	-1	4.8*	3	2
SMILES	MsrA act	proCasp7 act	Tb MetRS inh	MsrA inh	proCasp3 act	MsrA conf
O=C(N/N=C/c1ccc2c(c1)OCO2)c1ccc2c(c1)OCCO2	-5	6	-1	4.9*	4	4
Nc1[nH]c(C(=O)c2ccccc2)c(-c2ccccc2C(F)(F)F)c1C(=O)c1c[nH]c2ccccc12	·	·	·	1	·	·
O=C(N/N=C/C(Cl)=C/c1ccccc1)c1ccncc1	-4	12	0	4.9*	-7	4
CC(=O)Nc1ccc(/C=N/NC(=O)c2cccc(S(=O)(=O)N3CCOCC3)c2)cc1	-4	-4	-1	6.2*	3	3
N#C/C(=C/c1cccnc1)c1ccccc1	-3	-6	1	6.5*	-6	3
O=C(N/N=C/c1cc(Br)c(Br)s1)c1ccncc1	-5	-3	-1	2	-4	·
O=C1CCC/C1=C/Nc1ccc(Cl)cc1	-3	-7	0	6.0*	-12	5
COCc1nnc(NC(=O)CSc2ccccc2)s1	-1	2	0	-1	13	·
Cc1cc(C(=O)N/N=C/c2c(CO)cnc(C)c2O)c2ccccc2n1	1	3	0	1	-5	·
CN(C)c1ccc(/C=N/N2C(=S)SC(C)(C)C2N(O)C(=O)Nc2ccc([N+](=O)[O-])cc2)cc1 (centres undefined)	-10	-2	0	6.1*	12	2
Cc1ccc(-n2c(N)c(C#N)c(-c3ccccc3)c(C#N)c2=O)cc1	-5	7	-1	4.9*	2	2
CC(=O)c1ccc(Nc2ccc([N+](=O)[O-])c3nonc23)cc1	3	0	1	7.0*	-4	4
O=c1ccn2c(n1)OC1CC2OC1COC(c1ccccc1)(c1ccccc1)c1ccccc1 (centres undefined)	·	·	·	0	·	·
O=C(N/C(=C/c1ccccc1)C(=O)N1CCOCC1)c1ccc([N+](=O)[O-])cc1	-3	5	0	1	-1	·
O=C(N/N=C/c1ccc([N+](=O)[O-])cc1)c1cccs1	-4	13	0	5.4*	-3	5.0*
Cc1ccc(NC(=O)CSCC(=O)N(CCC(C)C)c2c(N)n(Cc3ccccc3)c(=O)[nH]c2=O)cc1	-6	·	0	-2	·	·
C=CCN1C(=O)c2n[nH]c(C(C)C)c2C1c1ccccc1 (centres undefined)	·	·	·	0	·	·
COc1cc(/C=C(\C#N)C(=O)NCC2CCCO2)ccc1O (centres undefined)	-2	-9	0	2	-12	·
CN(C)/C=C1/N=C(c2ccccc2)OC1=O	-15	-2	-2	7.3*	9	6.9*
CNC(=O)COC(=O)/C=C/c1ccc(F)cc1	2	-2	1	1	2	·
CC(C)OC(=O)N(C)C[C@H]1OCc2cn(nn2)CCCC(=O)N([C@@H](C)CO)C[C@@H]1C	·	·	·	0	·	·
CCCn1nc(C(=O)Nc2cc(OCC)c(N3CCOCC3)cc2OCC)c2ccccc2c1=O	-2	·	0	-1	·	·
COc1ccc(Nc2cc3n(c(=O)n2)CCc2cc(OC)c(OC)cc2-3)cc1	1	-6	0	5.5*	-6	4
COC(=O)C1=C(C)N(Cc2ccccc2C(F)(F)F)C(=NCC2CC2)NC1c1ccc(F)cc1 (centres undefined)	·	·	·	-1	·	·
N#Cc1cc([N+](=O)[O-])cnc1Nc1ccccc1	-6	-5	0	3	3	·

Screening data as filed in PubChem.
